Reference: ChEMBL document CHEMBL1126706, “Structure-activity relationship of N-[2-(dimethylamino)-6-[3-(5-methyl-4-phenyl-1H-imidazol-1-yl)propoxy] phenyl]-N'-pentylurea and analogues. Novel potent inhibitors of acyl-CoA:cholesterol O-acyltransferase with antiatherosclerotic activity” (J Med Chem, 1993)

What was measured:
[1] = biological target: O-acyltransferase (Oryctolagus cuniculus, UniProt G1SFD9); assay: Tested for inhibition against acyl coenzyme A:cholesterol acyltransferase from rabbit intestine microsomes.
Sequence of O-acyltransferase (G1SFD9 1-524): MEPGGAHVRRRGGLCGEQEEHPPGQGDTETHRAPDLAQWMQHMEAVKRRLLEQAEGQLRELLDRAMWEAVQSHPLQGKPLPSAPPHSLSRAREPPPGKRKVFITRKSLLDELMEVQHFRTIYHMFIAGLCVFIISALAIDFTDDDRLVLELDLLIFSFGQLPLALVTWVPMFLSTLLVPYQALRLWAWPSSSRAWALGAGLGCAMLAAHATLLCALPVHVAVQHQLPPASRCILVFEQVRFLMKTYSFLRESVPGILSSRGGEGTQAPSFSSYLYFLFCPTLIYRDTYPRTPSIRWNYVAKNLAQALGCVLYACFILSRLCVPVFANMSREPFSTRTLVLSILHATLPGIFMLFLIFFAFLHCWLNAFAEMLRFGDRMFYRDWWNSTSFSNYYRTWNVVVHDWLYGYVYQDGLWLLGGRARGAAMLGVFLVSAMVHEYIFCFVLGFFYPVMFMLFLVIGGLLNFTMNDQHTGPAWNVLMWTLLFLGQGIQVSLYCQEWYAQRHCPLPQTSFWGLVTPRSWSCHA
Summary of the method: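 Intestinal mucosa microsomes from NZW rabbit (10000g then 105000g pellet, buffered sucrose pH 7.4). Endogenous cholesterol plus 40 μM [1-14C]oleoyl-CoA in K2HPO4 buffer pH 7.4 with 2.4 mg/mL BSA; compound preincubated 3 min at 37 °C, enzyme (8 mg protein/mL) added, 2 min reaction, chloroform/methanol 2:1 stop. IC50 from triplicate tubes per concentration.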

[2] = biological target: T1, Acyl-CoA:cholesterol acyltransferase (Oryctolagus cuniculus, UniProt Q95214); assay: Tested for inhibition against acyl coenzyme A:cholesterol acyltransferase from rabbit aorta homogenate.; format: tissue-based
T1 sequence (Q95214 whole entry): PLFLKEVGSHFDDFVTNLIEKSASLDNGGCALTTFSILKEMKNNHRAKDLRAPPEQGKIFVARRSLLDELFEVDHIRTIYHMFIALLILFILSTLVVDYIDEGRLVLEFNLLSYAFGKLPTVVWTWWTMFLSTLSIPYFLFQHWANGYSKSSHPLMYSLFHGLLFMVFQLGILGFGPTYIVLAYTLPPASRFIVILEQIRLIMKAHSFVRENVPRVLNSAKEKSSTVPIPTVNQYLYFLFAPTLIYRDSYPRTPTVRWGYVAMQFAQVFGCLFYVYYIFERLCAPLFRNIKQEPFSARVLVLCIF

[3] = test system: Rattus norvegicus; assay: Tested for cholesterol lowering activity in rats after a dose of 10 mg/kg once a day for 5 days; format: functional
Summary of the method: (§1)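 Male Sprague-Dawley rats, 5 weeks old, fed chow with 1% cholesterol and 0.5% cholic acid while given drug orally once daily as a suspension in 2% Sefuzol. Starved 5 h after last dose, bled from abdominal aorta under ether; serum total cholesterol measured enzymatically. Result as percent of control (n ≥ 4).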

[4] = organism: Rattus norvegicus; assay: Tested for hypocholesterolemic activity required to decrease serum total cholesterol; format: functional
Summary of the method: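 Male Sprague-Dawley rats (5 weeks) on 1% cholesterol/0.5% cholic acid chow; drug in 2% Sefuzol given orally once daily for 5 days. Serum total cholesterol measured enzymatically after 5 h fast. ED30 (mg/kg dose lowering serum cholesterol to 30% of control) read from dose-response curve of at least 3 doses, n = 4 or 5.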

[5] = test system: Rattus norvegicus; assay: Tested for cholesterol lowering activity in rats after a dose of 50 mg/kg once a day for 2 days; format: functional; summary of the method: as §1
[6] = test system: Oryctolagus cuniculus; assay: Tested for the plasma total cholesterol level in rabbit after administration of 0.2% (w/w) of drug for first 4 days; format: functional, organism-based
Summary of the method: (§2)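 Male NZW rabbits (2.5-3.0 kg) were fed chow with 0.5% cholesterol and 0.5% olive oil, 100 g/day, for 8 weeks, then randomized by plasma cholesterol. Drug was mixed into the diet for 4 weeks, either 0.2% (w/w) for 4 days then 0.1%, or 0.1% throughout. Plasma total cholesterol was measured enzymatically in EDTA ear-vein blood. Mean ± SEM; Student's t test vs control.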

[7] = organism: Oryctolagus cuniculus; assay: Tested for the atheromatous lesion development in rabbit; format: functional
Summary of the method: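 Male NZW rabbits (2.5-3.0 kg) fed 100 g/day chow with 0.5% cholesterol and 0.5% olive oil for 8 weeks, randomized by plasma cholesterol, then 4 weeks with drug mixed in diet (0.2% then 0.1% w/w, or 0.1% w/w). Thoracic aorta halved: one half formalin-fixed, Sudan IV-stained, stained area measured by image analysis; other half cholesterol content by TLC-FID. Mean ± SEM, 7-12 per group, Student's t test.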

[8] = test system: Rattus norvegicus; assay: Tested for cholesterol lowering activity in rats after a dose of 30 mg/kg once a day for 5 days; format: functional; settings: dose 10 mg/kg; in the assay text read “10 mg/kg” for “30 mg/kg”; summary of the method: as §1
[9] = test system: Oryctolagus cuniculus; assay: Tested for the plasma total cholesterol level in rabbit after administration of 0.1% (w/w) of drug for first 4 days; format: functional, organism-based; summary of the method: as §2

Structure (SMILES) | IC50 [1] | IC50 [2] | Cholesterol reduction [3] | also measured
CCCNC(=O)Nc1c(OCCCn2cnc(-c3ccccc3)c2)cccc1N(C)C | 660 nM | 7230 nM | – | –
CCCCCNC(=O)Nc1c(SCCCn2cnc(-c3ccccc3)c2C)cccc1N(C)C | 56 nM | 58 nM | – | –
CCCCCNC(=O)Nc1c(OCCCn2cnc(-c3ccc(CCCC)cc3)c2)cccc1N(C)C | 54 nM | 430 nM | -46% | –
CCCCCNC(=O)Nc1c(OCCCn2cnc3ccccc32)cccc1N(C)C | 180 nM | 620 nM | -12% | –
CCCCCNC(=O)Nc1c(OCCCn2cnc(-c3ccc(OC)cc3)c2)c(Br)cc(Br)c1N(C)C | 2400 nM | 1300 nM | – | –
CCCCCNC(=O)Nc1c(OCCCn2cnc(-c3ccccc3)c2C)ncnc1N(C)C | 5500 nM | 11000 nM | – | –
CCCCCNC(=O)Nc1c(OCCCn2cnc(C)c2-c2ccccc2)cccc1N(C)C | 85 nM | 210 nM | -46% | –
CCCCCNC(=O)Nc1c(OCCCn2ncc(-c3ccccc3)n2)cccc1N(C)C | 32 nM | 180 nM | -32% | –
CCCCCCNC(=O)Nc1c(OCCCn2cnc(-c3ccccc3)c2)cccc1N(C)C | 60 nM | 50 nM | – | ED30 [4]: 1.3 mg/kg; Cholesterol reduction [5]: -57%; Plasma total cholesterol [6]: 924 mg/dL; Surface involvement [7]: 30.6%
CCCCCNC(=O)Nc1c(OCCCN2CCN(c3ccccc3)CC2)cccc1N(C)C | – | 180 nM | -44% | –
CCCCCNC(=O)Nc1c(N(C)C)ccc(C)c1OCCCn1cnc(-c2ccccc2)c1 | 410 nM | 250 nM | – | –
CCCCCNC(=O)Nc1c(NCCCn2cnc(-c3ccccc3)c2C)cccc1N(C)C | 470 nM | 2200 nM | – | –
CN(C)c1cccc(OCCCn2cnc(-c3ccccc3)c2)c1NC(=O)NC1CCCCC1 | 73 nM | 1070 nM | – | Cholesterol reduction [5]: -42%
CCCCCNC(=O)Nc1c(OCCCn2nc3ccccc3n2)cccc1N(C)C | 770 nM | 290 nM | -3.4% | –
CCCCCNC(=O)Nc1c(OCCCn2cnc(-c3ccc(OC)cc3)c2)cccc1N(C)C | 59 nM | 1330 nM | -36% | –
CCCCCNC(=O)Nc1c(OCCCn2cnc(-c3cccc4ccccc34)c2)cccc1N(C)C | 65 nM | 1550 nM | -30% | –
CCCCCNC(=O)Nc1ccc(OCCCn2cnc(-c3ccccc3)c2C)cc1N(C)C | 2400 nM | 1500 nM | – | –
CCCCCNC(=O)Nc1c(OCCCNCCc2ccccc2)cccc1N(C)C | 960 nM | 3440 nM | -18% | –
CCCCNC(=O)Nc1c(OCCCn2cnc(-c3ccccc3)c2)cccc1N(C)C | 140 nM | 810 nM | – | ED30 [4]: 75 mg/kg; Cholesterol reduction [5]: -37%; Plasma total cholesterol [6]: 1190 mg/dL; Surface involvement [7]: 23.5%

Structure (SMILES) | IC50 [1] | IC50 [2] | Cholesterol reduction [3] | also measured
CCCCCC(=O)Nc1c(OCCCn2cnc(-c3ccccc3)c2)cccc1N(C)C | 200 nM | 100 nM | – | Cholesterol reduction [5]: 3%
CCCCCNC(=O)Nc1cc(OCCCn2cnc(-c3ccccc3)c2C)ccc1N(C)C | 410 nM | 410 nM | – | –
CCCCCCNc1c(OCCCn2cnc(-c3ccccc3)c2)cccc1N(C)C | 11000 nM | 3300 nM | – | –
CCCCCNC(=O)Nc1c(OCCCn2cc(-c3ccc(OC)cc3)nc2C)cccc1N(C)C | 160 nM | 730 nM | -15% | –
CN(C)c1cccc(OCCCn2cnc(-c3ccccc3)c2)c1NC(=O)NC(C)(C)C | 130 nM | 990 nM | – | Cholesterol reduction [5]: -12%
CCNC(=O)Nc1c(OCCCn2cnc(-c3ccccc3)c2)cccc1N(C)C | 870 nM | > 10000 nM | – | Cholesterol reduction [5]: 2%
CN(C)c1cccc(OCCCn2cnc(-c3ccccc3)c2)c1NC(=O)NC1CCCC1 | 240 nM | 3530 nM | – | Cholesterol reduction [5]: -24%
CCCCCNC(=O)Nc1c(OCCn2cnc(-c3ccccc3)c2)cccc1N(C)C | 170 nM | 1400 nM | – | –
CCCCCNC(=O)Nc1c(OCCCN2CCC(c3ccccc3)CC2)cccc1N(C)C | 340 nM | 470 nM | -27% | –
CCCCCNC(=O)Nc1c(OCCCn2ccnc2-c2ccccc2)cccc1N(C)C | 380 nM | 480 nM | – | Cholesterol reduction [8]: -12%
CCCCCN(C)C(=O)Nc1c(OCCCn2cnc(-c3ccccc3)c2)cccc1N(C)C | 550 nM | 280 nM | – | –
CCCCCNC(=O)Nc1c(OCCCn2cnc(-c3ccccc3)c2C)cccc1N(C)C | – | 110 nM | -49% | ED30 [4]: 4.5 mg/kg; Plasma total cholesterol [9]: 800 mg/dL; Surface involvement [7]: 21%
CCCCCNC(=O)Nc1cccc(OCCCn2cnc(-c3ccccc3)c2C)c1N(C)C | 5800 nM | 3200 nM | – | –
CCCCCNC(=O)Nc1c(OCCCCn2cnc(-c3ccccc3)c2)cccc1N(C)C | 160 nM | 780 nM | – | –
CCCCCNC(=O)Nc1c(CCCCn2cnc(-c3ccccc3)c2C)cccc1N(C)C | 170 nM | 140 nM | -37% | –
CCCCCNC(=O)Nc1c(OCCCn2cnc(-c3ccccc3)c2)cccc1N(C)C | 31 nM | 160 nM | – | ED30 [4]: 14 mg/kg; Cholesterol reduction [5]: -51%; Plasma total cholesterol [6]: 830 mg/dL; Surface involvement [7]: 22.8%
CCCCCNC(=O)Nc1c(OCCCn2nnc(-c3ccccc3)n2)cccc1N(C)C | 23 nM | 230 nM | -48% | –
CCCCCNC(=O)N(C)c1c(OCCCn2cnc(-c3ccccc3)c2)cccc1N(C)C | 930 nM | 400 nM | – | –
